PP5 primary – inhibitors of human protein phosphatase 5 (PP5); P53041; purified PP5c, OMFP substrate fluorescence; inhibition, % at 6.7 µM; actives 0.18% (n = 320,000);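 active means inhibition above the campaign's mean inhibition across all tested compounds plus 3 SD, cut at about 9.5% in these data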;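 further: 0% = DMSO only and 100% = 100 µM cantharidin control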
Target sequence (P53041 whole entry, looked up): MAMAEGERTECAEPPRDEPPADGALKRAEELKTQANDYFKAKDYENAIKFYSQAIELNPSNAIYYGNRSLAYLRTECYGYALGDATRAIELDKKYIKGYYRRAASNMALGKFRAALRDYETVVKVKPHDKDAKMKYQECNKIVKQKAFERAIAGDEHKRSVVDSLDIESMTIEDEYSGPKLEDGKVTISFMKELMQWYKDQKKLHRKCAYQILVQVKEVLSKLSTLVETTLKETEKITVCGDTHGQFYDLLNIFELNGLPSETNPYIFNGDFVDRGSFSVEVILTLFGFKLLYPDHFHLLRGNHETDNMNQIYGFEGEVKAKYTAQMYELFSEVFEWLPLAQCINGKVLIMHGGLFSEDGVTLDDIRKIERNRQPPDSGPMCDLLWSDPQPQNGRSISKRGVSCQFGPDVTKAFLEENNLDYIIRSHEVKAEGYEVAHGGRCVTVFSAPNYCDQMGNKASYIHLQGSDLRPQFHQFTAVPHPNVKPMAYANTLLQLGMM
PP1 inh – blocks human PP1-alpha phosphatase, a PP5 counter-screen; AID 2235; actives 0.9% (n = 320,000); purified PP1alpha, OMFP fluorescence; inhibition, % at 6.7 µM; P62136;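 active means inhibition above the mean inhibition of all tested compounds plus 3 SD, computed separately for each screening campaign, cut at about 15% in these data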
core dimer inh – HCV core protein dimerization inhibition | TR-FRET GST/Flag-core106 dimerization, 1536-well | inhibition, % at 5 µM | actives 0.33% (n = 300,000) | AID 1899;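 active means inhibition above the mean of all tested compounds plus 3 SD, set per screening campaign, cut at about 45% in these data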
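System – GST-tagged and Flag-tagged HCV core protein residues 1-106 · Repeats – one well for each compound · Technique – TR-FRET 671 and 617 nm emission · Doses – one concentration, 5 µM, in 0.5% DMSO · Times – 4 h, 22.5 °C incubation · Also added – Eu donor and XL665 acceptor anti-tag antibodies · Measure – percent inhibition of core106 dimerization signal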
Myeloid diff MLP – promotes myeloid progenitor differentiation; ER-HoxA9 myeloid progenitors, lysozyme-GFP differentiation, flow cytometry; calls only at 10 µM; actives 1% (n = 360,000);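 active means normalized GFP-positive differentiation at or above the plate's own cutoff, the solvent-only control mean plus 3 SD; inconclusive means no clear call, values can overlap the other calls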;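 further: cells exposed to compound for four days before flow analysis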
Fh CTSL1 inh – counter-screen for PFM18AAP inhibitors: inhibitors of F. hepatica cathepsin L1; recombinant F. hepatica cathepsin L1, Z-Leu-Arg-MCA fluorescence; inhibition, % at 5.96 µM; actives 0.49% (n = 300,000); AID 1906;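 active means inhibition above the mean of all tested compounds plus 3 SD, set per screening campaign, cut at about 17% in these data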;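 further: 0% = plate median of test compound wells and 100% = 1 µM Z-Phe-Ala-diazomethylketone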
NadD inh – inhibitors of Staphylococcus aureus NadD. purified NadD enzyme, colorimetric absorbance read-out. inhibition, % at 20 µM. actives 0.78% (n = 360,000); in the data active means inhibition above about 26%
PP1 confirm – human PP1 phosphatase inhibition, confirmation; shares compounds with PP1 inh; purified PP1alpha, OMFP substrate fluorescence; inhibition, % at 6.7 µM; actives 52% (n = 1,900);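 active means mean PP1 inhibition above a set limit taken from the earlier primary screen, cut at about 15% in these data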
PP5 inh counter – PP5 phosphatase inhibition, counter-screen for PP1 inhibitors | shares compounds with PP1 inh | purified PP5c, OMFP fluorescence | inhibition, % at 6.7 µM | actives 4% (n = 1,900);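 active means mean PP5 inhibition over triplicate wells above about 9.5% taken from the earlier PP1 screen, limit read from the data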
Active calls of the source: *; i = inactive; u = inconclusive; x = no result shown; + = active, no number. In the library only some 3.1% were active in any assay of this set; here they are far more common.

SMILES	PP5 primary	PP1 inh	core dimer inh	Myeloid diff MLP	Fh CTSL1 inh	NadD inh	PP1 confirm	PP5 inh counter
COc1cc([N+](=O)[O-])cc(/C=N/NC(=O)c2cc(-c3ccccc3)nc3ccccc23)c1O	-0.6	40.0*	6.2	i	0.0	23.9	40.1*	-1.1
Cc1ccccc1OCC(=O)Nc1ccc(N2CCOCC2)cc1N1CCOCC1	0.7	-6.5	x	i	x	-0.3	x	x
Cc1nc(SCC(=O)N(C)C2CCS(=O)(=O)C2)c(C#N)c(C)c1C (stereo not given)	2.5	-5.7	x	i	x	-1.3	x	x
CCCSc1nnc(N2C(=O)C(O)=C(C(=O)c3ccco3)C2c2ccccc2F)s1 (stereo not given)	3.4	22.2*	-7.0	i	-1.3	14.5	14.2	-3.0
CCOC(=O)N1CCC2(CC1)NC(=O)c1ccccc1N2	x	x	x	i	x	-3.9	x	x
O=C1CC(C(=O)Nc2ccc(Cl)c(Cl)c2)S/C(=N\N=C\c2ccco2)N1 (stereo not given)	-0.6	22.5*	0.4	i	4.9	15.2	10.6	-5.4
CC(C)N(C(=O)CSc1nnc(-c2cc3ccccc3cc2O)n1Cc1ccco1)C(C)C	2.2	-1.4	6.3	i	-2.1	-3.4	x	x
CCCCn1c2ccccc2c2nnc(SCC(=O)NC3=NN=C(c4ccccc4)CS3)nc21	2.4	26.1*	28.0	x	3.2	x	26.5*	3.4
CCOC(=O)c1sc(N2N=C(C)/C(=C\c3ccc(OCC(=O)OC)cc3)C2=O)nc1C	0.9	24.0*	-1.4	i	2.1	5.3	8.3	0.8
COc1ccc(C(CNC(=O)c2ccc(C)c(S(=O)(=O)N3CCOCC3)c2)N2CCCC2)cc1 (stereo not given)	x	x	x	i	x	-1.1	x	x
COc1cccc(-c2cnc(C(O)c3ccc(C)cc3C)[nH]2)c1 (stereo not given)	x	x	x	i	x	-0.9	x	x
CCNS(=O)(=O)c1ccc2nc(NC(=O)/C=C/c3cc(OC)c(OC)c(OC)c3)sc2c1	2.9	21.1*	-10.9	i	4.0	0.4	19.9*	-4.8
CCC1CCCCN1S(=O)(=O)c1ccc(C(=O)Nc2nnc(-c3cccs3)o2)cc1 (stereo not given)	2.9	40.6*	42.7	u	9.8	41.7*	33.1*	1.9
Cc1ccc(NS(=O)(=O)c2cc(C(=O)Nc3cccc([N+](=O)[O-])c3)ccc2C)cc1	5.5	1.0	3.6	i	-0.8	1.3	x	x
CCOc1cc(/C=C2\SC(=Nc3ccc(CC)cc3)NC2=O)ccc1OCC(=O)O	-1.3	21.7*	17.2	i	-0.4	17.3	8.2	-0.9
CC1CCCCC1NC(=O)CSc1nnc(C(F)(F)F)n1C (stereo not given)	x	x	x	i	x	0.9	x	x
CC(C)=C1C(=O)NN(c2ccc(F)c(Cl)c2)C1=O	1.0	1.8	6.6	i	-5.3	-5.9	x	x
CC(C)(C)C(=O)Nc1scc(-c2ccc(-c3ccccc3)cc2)c1C(=O)O	-5.5	17.6*	4.3	i	4.5	3.4	8.4	1.1
C#CCOCCOCCOCCNc1nc(N2CCN(C(=O)[C@H]([C@@H](C)CC)n3cc([C@@H](N)CC(C)C)nn3)CC2)nc(N2CCN(C(=O)[C@H](Cc3cc4ccccc4[nH]3)n3cc([C@@H](N)Cc4ccc(O)cc4)nn3)CC2)n1	6.8	25.2*	-20.8	x	10.9	x	-14.7	6.4
Cc1ccc(S(=O)(=O)N2CCN(C(=O)COC(=O)c3cccc(Cl)c3)CC2)c(C)c1	4.8	2.2	x	i	x	-12.0	x	x
CCOC(=O)Cc1cc(=O)n2[nH]c(-c3ccccc3)c(-c3ccccc3)c2n1	4.3	39.1*	31.6	i	3.9	17.3	40.5*	-1.1
O=C(COc1ccc(F)cc1)Nc1nc(-c2ccccn2)cs1	4.9	26.7*	6.0	i	-1.2	-0.6	34.7*	-3.0
Cc1cc(SCC(=O)N/N=C/c2ccc(O)c(O)c2O)c(C)cc1Br	3.4	35.5*	4.1	+	-1.8	13.1	32.7*	-1.3
CC(=O)c1sc2c(c1OC(=O)c1ccc(Cl)cc1Cl)c(=O)n(-c1ccccc1)c(=S)n2-c1ccccc1	-0.8	38.0*	-13.2	i	2.4	23.0	10.1	-1.6
CCN(CC(=O)NCc1ccc(Cl)cc1)C(=O)CCC(=O)c1ccc(C)cc1	2.0	-0.1	-0.3	i	0.5	-4.9	x	x

Screening data: PubChem BioAssay, several laboratories
